Assay outcomes as filed in PubChem.
TAAR1 antag: human TAAR1 antagonists, primary screen, Fluo-8 calcium fluorescence, CHO RD-HGA16 cells | antagonist | Trace amine-associated receptor 1 (Homo sapiens), Q96RJ0 | 1.5% of 360,000 active | inhibition, % at 3 µM;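 active = inhibition above a per-plate cutoff, the mean inhibition of test compounds on that plate plus 3 SD, cut at about 49% in these data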;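 also: 0% = DMSO plus EC80 beta-PEA response and 100% = DMSO alone without agonist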
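Assay system: RD-HGA16 CHO cells with stable hTAAR1 and Gα16 / Reagent: EC80 β-phenethylamine stimulus / Doses: 3 µM, single point / Timing: dye loading 75 min at 37 °C, then 30 min room temperature / Measured by: Fluo-8 intracellular calcium dye fluorescence, real-time kinetic reads / Controls: vehicle wells and EC80 agonist wells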
OX1R antag-1: OX1R (HCRTR1) antagonists, primary screen, fluorescence, CHO/OX1R cells, Fluo-8 calcium, orexin A. Orexin/Hypocretin receptor type 1 (Homo sapiens), O43613. Fluo-8 calcium fluorescence. inhibition, % at 5 µM. 0.43% of 330,000 active. AID 434989, 2010;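 active = inhibition above its plate's threshold, mean inhibition of all tested compounds on the plate plus 3 SD, cut at about 37% in these data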;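 also: 0% = orexin A challenge wells and 100% = SB-334867-A antagonist wells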
Target sequence (O43613 whole entry, looked up): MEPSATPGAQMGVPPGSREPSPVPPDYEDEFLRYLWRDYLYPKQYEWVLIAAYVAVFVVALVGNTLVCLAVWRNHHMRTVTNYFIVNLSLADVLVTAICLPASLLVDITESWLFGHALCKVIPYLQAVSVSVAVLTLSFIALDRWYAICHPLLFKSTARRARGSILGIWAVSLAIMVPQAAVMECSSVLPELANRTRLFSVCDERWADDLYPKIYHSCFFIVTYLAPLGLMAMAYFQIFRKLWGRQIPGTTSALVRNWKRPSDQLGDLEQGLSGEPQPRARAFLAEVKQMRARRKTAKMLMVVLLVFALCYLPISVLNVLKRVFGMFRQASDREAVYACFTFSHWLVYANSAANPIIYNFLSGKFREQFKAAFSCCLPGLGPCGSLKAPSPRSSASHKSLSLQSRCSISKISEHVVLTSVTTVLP
GPR7 antagonist: GPR7 receptor antagonists, primary screen, cell-based, fluorescence, single concentration | Neuropeptides B/W receptor type 1 (Homo sapiens), P48145 | GPR7-expressing cells, fluorescence antagonist assay | inhibition, % at 4.4 µM | 1.1% of 290,000 active | AID 1861, 2009; in the data active = inhibition above about 16%, passing the limit was not always enough;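 also: cells stimulated with the agonist NPW; 0% = agonist with vehicle and 100% = vehicle without agonist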
Target sequence (P48145 whole entry, looked up): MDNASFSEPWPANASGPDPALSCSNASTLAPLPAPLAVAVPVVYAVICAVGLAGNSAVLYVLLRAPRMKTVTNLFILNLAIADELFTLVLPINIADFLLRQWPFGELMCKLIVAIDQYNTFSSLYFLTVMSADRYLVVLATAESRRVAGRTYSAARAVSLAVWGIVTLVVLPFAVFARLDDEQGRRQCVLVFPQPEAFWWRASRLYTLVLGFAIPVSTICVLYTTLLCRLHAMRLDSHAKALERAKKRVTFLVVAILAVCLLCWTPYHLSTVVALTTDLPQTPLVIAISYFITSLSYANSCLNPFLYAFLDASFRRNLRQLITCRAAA
CHO parental Ca: ATP-evoked calcium signal inhibitors, parental CHO, primary screen, counter-screen for OX1R antagonist project, cell-based, fluorescence, Fluo-8 calcium dye. parental CHO-K1, ATP-induced calcium, Fluo-8 fluorescence. inhibition, % at 5.6 µM. 0.63% of 330,000 active. AID 463079, 2010;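 active = inhibition above that plate's mean sample inhibition plus 3 SD, cut at about 26% in these data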;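 also: 0% = ATP-challenged DMSO wells and 100% = DMSO wells without ATP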
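material = parental CHO cells | also added = ATP as calcium-mobilizing challenge | dosing = single point at 5.6 µM | detection = intracellular calcium via Fluo-8 no-wash fluorescent dye | read-out = % inhibition | benchmarks = low control ATP plus DMSO, high control DMSO only | repeats = one well per compound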
TAAR1 ag: human TAAR1 agonists, primary screen, Fluo-8 calcium fluorescence, CHO RD-HGA16 cells; Trace amine-associated receptor 1 (Homo sapiens), Q96RJ0; activation, % at 3 µM; 0.99% of 360,000 active; vehicle wells 0%, saturating PEA agonist 100%;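 active = activation above the mean activation of all test compounds in the run plus 3 SD, cut at about 38% in these data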
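System: CHO RD-HGA16 cells carrying human TAAR1 plus Gα16; Incubation: 17-24 h seeding, 75 min 37 °C dye, 30 min RT; Measured by: Fluo-8 fluorescence, 5 s baseline then 140 s kinetic read; Control set: DMSO and PEA EC100; Replication: single well for each compound.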
OX1R antag-2: antagonists of human orexin 1 receptor (OX1R) | Orexin/Hypocretin receptor type 1 (Homo sapiens), O43613 | OX1R-expressing cells, FRET antagonist read-out | inhibition, % at 6.6 µM | 1.8% of 330,000 active; in the data active = inhibition mostly above about 38%, no sharp cut-off; inactive = mostly below about 40%;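 also: 0% = agonist challenge alone and 100% = reference antagonist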
GPR7 antag conf: GPR7 receptor antagonists, confirmation, cell-based, fluorescence, single concentration | shares compounds with GPR7 antagonist | GPR7-expressing cells, calcium fluorescence antagonist mode | inhibition, % at 4.4 µM | 52% of 2,400 active; in the data active = inhibition above about 24%;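 also: stimulated with the GPR7 agonist NPW; 0% = agonist plus vehicle and 100% = vehicle alone without agonist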
MCHR1 antagonist: MCHR1 antagonists in cells, counter-screen for GPR7 antagonist project, cell-based, fluorescence, human | inhibition, % at 4.4 µM | 62% of 2,400 active | MCHR1-expressing cells, fluorescence antagonist assay | shares compounds with GPR7 antagonist; in the data active = inhibition above about 22%;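 also: 0% = vehicle with agonist and 100% = vehicle without agonist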
OX1R Ca confirm: OX1R (HCRTR1) antagonists, confirmation, fluorescence, CHO/OX1R cells, Fluo-8 calcium, orexin A. shares compounds with OX1R antag-1. orexin A calcium Fluo-8 fluorescence. inhibition, % at 5 µM. 38% of 1,100 active. AID 492963, 2010; in the data active = inhibition above about 29%;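 also: 0% = agonist challenge alone and 100% = reference antagonist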
CHO Ca triplic: ATP-evoked calcium inhibition in parental CHO, counter-screen for OX1R antagonist project, cell-based, fluorescence, CHO-K1, triplicate; shares compounds with OX1R antag-1; ATP-induced calcium, Fluo-8 fluorescence; inhibition, % at 5.6 µM; 9.3% of 1,100 active; AID 492965, 2010;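 active = inhibition above a per-plate limit, the mean inhibition of that plate's test compounds plus 3 SD, cut at about 25% in these data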;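 also: 0% = ATP challenge with DMSO and 100% = DMSO without ATP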
TAAR1 ag conf: human TAAR1 agonists, retest of hits, confirmation, Fluo-8 calcium fluorescence, CHO RD-HGA16 cells; activation, % at 3 µM; AID 651783, 2012; shares compounds with TAAR1 ag; scaled: DMSO 0%, maximal phenethylamine 100%; 82% of 2,400 active;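 active = activation above a cutoff set at the run's mean compound activation plus 3 SD, cut at about 39% in these data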
Ga16 ag counter: nonselective calcium mobilization agonists, CHO-Ga16 cells, counter-screen for hTAAR1 agonist project, cell-based, fluorescence, CHO-Ga16 parental line; shares compounds with TAAR1 ag; activation, % at 3 µM; Fluo-8 calcium fluorescence; normalized to maximal ATP response, DMSO zero; AID 651787, 2012; 50% of 2,400 active;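 active = activation above the run cutoff, the mean activation over all tested wells plus 3 SD, cut at about 12% in these data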;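 also: 0% = DMSO wells and 100% = maximal ATP response on the peak over basal ratio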
TAAR1 desensitize: TAAR1 desensitization by agonist hits, confirmation, counter-screen for TAAR1 agonist project, cell-based, fluorescence, tachyphylaxis. shares compounds with TAAR1 ag. CHO RD-HGA16 hTAAR1, Fluo-8 calcium, beta-PEA response inhibition. inhibition, % at 3 µM. 46% of 2,400 active. AID 651951, 2012;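 active = inhibition above the run cutoff, the mean inhibition of all test compounds plus 3 SD, cut at about 49% in these data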;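 also: beta-PEA stimulus applied at its EC80; loss of beta-PEA calcium signal after compound pretreatment read as receptor desensitization; 0% = DMSO with beta-PEA at EC80 and 100% = DMSO alone without agonist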
Ga16 antag count: inhibition of ATP-evoked calcium response in CHO-Ga16 cells, counter-screen for TAAR1 agonist project, cell-based, fluorescence; 39% of 2,400 active; CHO-Ga16 ATP-induced calcium, Fluo-8 fluorescence; inhibition, % at 3 µM; shares compounds with TAAR1 ag;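 active = inhibition above the plate's mean compound inhibition plus 3 SD, computed per plate, cut at about 22% in these data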;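 also: 0% = EC80 ATP with DMSO and 100% = DMSO wells without ATP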
Active calls of the source: *; . = no result given. Hits are enriched below; roughly 4.6% of the tested compounds scored in any of these assays.

SMILES	TAAR1 antag	OX1R antag-1	GPR7 antagonist	CHO parental Ca	TAAR1 ag	OX1R antag-2	GPR7 antag conf	MCHR1 antagonist	TAAR1 ag conf	Ga16 ag counter	TAAR1 desensitize	Ga16 antag count	others
O=C(CN1C(=O)c2ccccc2S1(=O)=O)Nc1ncc(Cl)cc1Cl	-14	-27	.	-25	3	5	.	.	.	.	.	.
C=CCn1c(O)c(C2=c3ccccc3=NC2=O)c2ccccc21	27	16	38*	10	64*	28	46*	86*	63*	38*	68*	52*
Cc1cccnc1C(NC(=O)C1CCN(Cc2ccc3ccccc3n2)CC1)c1ccc(Cl)cc1 (centres undefined)	-9	.	.	.	4	.	.	.	.	.	.	.
COc1ccc(Cl)cc1NC(=O)c1[nH]nc(OC)c1[N+](=O)[O-]	-11	105*	-17	10	4	15	.	.	.	.	.	.	OX1R Ca confirm=-1;CHO Ca triplic=-4
Cc1ccc2[nH]c3c(NCCN4CCOCC4)ncnc3c2c1	-4	.	4	.	6	.	.	.	.	.	.	.
O=C(NCc1ccccc1)[C@@H]1CCCN1C(=O)[C@H]1CCCN1C(=O)c1ccc(F)cc1F	-19	.	.	.	0	.	.	.	.	.	.	.
COc1ccc(CCNc2c(C)c(C)nc3ncnn23)cc1	21	45*	18	16	10	11	.	.	.	.	.	.	OX1R Ca confirm=25;CHO Ca triplic=77*
O=C(Nc1ccccc1Cl)c1cc(C2CCCCN2S(=O)(=O)c2ccc(F)cc2F)on1 (centres undefined)	0	.	.	.	0	.	.	.	.	.	.	.
CCCOP(=O)(OCCC)C(Nc1ccc(C(C)C)cc1)c1ccc([N+](=O)[O-])cc1 (centres undefined)	26	55*	13	-6	5	2	.	.	.	.	.	.	OX1R Ca confirm=-2;CHO Ca triplic=-27
C/C(=N\Nc1ccc(C(F)(F)F)cn1)c1ccc(S(=O)(=O)NCc2ccco2)cc1	36	30	1	-15	2	35	.	.	.	.	.	.	OX1R Ca confirm=4;CHO Ca triplic=0
CCOC(=O)c1sc(N)nc1C(C)(C)C	-12	41	1	-10	6	20	.	.	.	.	.	.	OX1R Ca confirm=-2;CHO Ca triplic=1
Cc1ccc(S(=O)(=O)N/N=C/c2ccc(OC3CSC3)cc2)cc1	93*	84*	34*	56*	91*	-5	89*	84*	98*	56*	97*	71*
COc1cccc(NC(=S)NC(=O)Cc2ccc(Cl)cc2)c1	84*	9	35*	9	93*	-2	64*	41*	124*	83*	91*	69*
O=C(Nc1ccccc1)Nc1ccno1	5	3	27*	-23	48*	-3	7	6	87*	3	67*	13
CSCC[C@H](NC(=O)c1ccc2ccccc2c1)C(=O)N1CCC2(CC1)NCCc1[nH]cnc12	-16	-13	-9	-7	0	2	.	.	.	.	.	.
CCN(CC)C(=O)[C@H]1C[C@H](CC(=O)NCCN2CCOCC2)C(=O)N2CCc3c([nH]c4cc(CCC(=O)N(C)C)ccc34)[C@]12C	-1	9	.	8	1	1	.	.	.	.	.	.
Cc1onc(-c2ccccc2)c1-c1nnc(-c2ccccc2C(F)(F)F)o1	13	-31	-7	-24	0	12	.	.	.	.	.	.
Cc1noc(C)c1C(=O)N1CCC1(C)C(=O)NS(=O)(=O)c1ccc(F)cc1F (centres undefined)	5	.	.	.	0	.	.	.	.	.	.	.
CC1(c2ccc(OC(F)F)cc2)NC(=O)N(CC(=O)Nc2ccccc2)C1=O (centres undefined)	99*	52*	89*	49*	148*	1	85*	84*	139*	92*	101*	73*
COC(=O)C(NC(=O)c1ccccc1C)(Nc1ncc(S(=O)(=O)c2ccc([N+](=O)[O-])cc2)s1)C(F)(F)F (centres undefined)	30	9	35*	-6	70*	20	41*	37*	55*	26*	52*	23*
O=C1NCCCN1Cc1ccc(F)cc1Cl	4	.	-12	.	2	.	.	.	.	.	.	.
O=C(COc1ccc2c(c1)OCO2)Nc1ccccc1F	-1	-3	-1	-10	0	8	.	.	.	.	.	.
COCCNC(=S)N1C[C@H]2CON(C)[C@H]2C[C@H]1c1ccccc1Br	-25	.	.	.	2	.	.	.	.	.	.	.
Cc1cccc(NC(=S)NC(=O)Cc2ccccc2)c1C	65*	.	24*	.	82*	.	34*	18	77*	55*	46	32*
